We go through 3 compounds from ChEMBL document CHEMBL1134357, “Heterobifunctional ligands: practical chemoenzymatic synthesis of a cell adhesive glycopeptide that interacts with both selectins and integrins” (J Med Chem, 2001).

Series [1] is described as follows: Association constant of compound against selectin P was determined. In a few lines:
(§1)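 SPR (IAsys): recombinant soluble human E-, P- or L-selectin is coupled to a BS3-activated aminosilane cuvette and the surface blocked with BSA. Binding is run in 10 mM PBS, 1 mM CaCl2, pH 7.2, at 25 °C. Ligand solution (0.01 mL into 0.2 mL total) is monitored for 20 min, and kinetic and equilibrium constants are derived from the binding curves.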

Series [2] can be described thus: Association constant of compound against selectin E was determined. In outline:
as §1

The nature of series [3]: Association constant of compound against selectin L was determined. In outline:
as §1

Series [4] is described as follows: Dissociation constant of compound against selectin E was determined. In a few lines:
as §1

Series [5] can be described thus: Dissociation constant of compound against selectin P was determined. In a few lines: as §1
Series [6] can be described thus: Dissociation constant of compound against selectin L was determined. In outline:
as §1

The target in series [7] is T1, E-selectin (Homo sapiens) (UniProt P16581).
T1 sequence (whole entry): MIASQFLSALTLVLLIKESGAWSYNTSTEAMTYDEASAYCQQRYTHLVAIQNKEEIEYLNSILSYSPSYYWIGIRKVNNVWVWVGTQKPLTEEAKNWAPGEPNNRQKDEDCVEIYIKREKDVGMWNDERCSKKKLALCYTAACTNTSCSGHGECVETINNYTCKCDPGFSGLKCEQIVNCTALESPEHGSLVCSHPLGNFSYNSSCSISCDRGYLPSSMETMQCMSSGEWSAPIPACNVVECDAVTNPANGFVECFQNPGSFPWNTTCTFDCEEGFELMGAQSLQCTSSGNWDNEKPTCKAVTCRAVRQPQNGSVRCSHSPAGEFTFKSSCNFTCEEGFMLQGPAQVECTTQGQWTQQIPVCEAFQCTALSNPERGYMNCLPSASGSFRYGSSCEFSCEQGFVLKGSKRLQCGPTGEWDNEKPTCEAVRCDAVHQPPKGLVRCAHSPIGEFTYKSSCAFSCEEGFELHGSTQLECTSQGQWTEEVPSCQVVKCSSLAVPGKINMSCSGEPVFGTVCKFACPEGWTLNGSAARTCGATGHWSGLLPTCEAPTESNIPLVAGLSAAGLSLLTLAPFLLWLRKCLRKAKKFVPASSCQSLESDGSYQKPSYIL
The experiment in a line: Binding affinity of compound against selectin E was determined. In a few lines: as §1

Series [8] deals with T2, P-selectin (Homo sapiens) (UniProt P16109).
T2 sequence (whole entry): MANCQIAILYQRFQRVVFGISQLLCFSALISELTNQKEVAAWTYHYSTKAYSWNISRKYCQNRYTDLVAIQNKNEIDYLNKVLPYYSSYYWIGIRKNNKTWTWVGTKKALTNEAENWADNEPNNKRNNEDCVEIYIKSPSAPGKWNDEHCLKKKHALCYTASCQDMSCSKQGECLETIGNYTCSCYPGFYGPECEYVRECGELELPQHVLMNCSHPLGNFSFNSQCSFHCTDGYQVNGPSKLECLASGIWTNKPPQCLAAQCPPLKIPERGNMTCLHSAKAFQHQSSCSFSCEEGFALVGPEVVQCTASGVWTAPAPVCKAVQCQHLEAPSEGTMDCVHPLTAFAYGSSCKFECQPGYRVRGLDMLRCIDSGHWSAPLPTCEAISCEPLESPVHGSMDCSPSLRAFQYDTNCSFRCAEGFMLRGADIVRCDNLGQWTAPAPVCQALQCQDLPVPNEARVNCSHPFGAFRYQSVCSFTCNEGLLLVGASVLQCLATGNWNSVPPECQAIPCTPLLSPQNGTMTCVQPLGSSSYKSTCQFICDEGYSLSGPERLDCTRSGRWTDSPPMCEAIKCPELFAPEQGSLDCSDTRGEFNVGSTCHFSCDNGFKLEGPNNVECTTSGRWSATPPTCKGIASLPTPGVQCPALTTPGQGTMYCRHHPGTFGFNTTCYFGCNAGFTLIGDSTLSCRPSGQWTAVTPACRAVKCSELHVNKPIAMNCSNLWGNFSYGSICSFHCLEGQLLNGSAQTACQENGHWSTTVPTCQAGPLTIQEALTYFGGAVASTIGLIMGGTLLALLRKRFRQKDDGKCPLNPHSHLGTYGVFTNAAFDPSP
The experiment in a line: Binding affinity of compound against selectin P was determined. In a few lines: as §1

In series [9] the target is T3, L-selectin (Homo sapiens) (UniProt P14151).
T3 sequence (whole entry): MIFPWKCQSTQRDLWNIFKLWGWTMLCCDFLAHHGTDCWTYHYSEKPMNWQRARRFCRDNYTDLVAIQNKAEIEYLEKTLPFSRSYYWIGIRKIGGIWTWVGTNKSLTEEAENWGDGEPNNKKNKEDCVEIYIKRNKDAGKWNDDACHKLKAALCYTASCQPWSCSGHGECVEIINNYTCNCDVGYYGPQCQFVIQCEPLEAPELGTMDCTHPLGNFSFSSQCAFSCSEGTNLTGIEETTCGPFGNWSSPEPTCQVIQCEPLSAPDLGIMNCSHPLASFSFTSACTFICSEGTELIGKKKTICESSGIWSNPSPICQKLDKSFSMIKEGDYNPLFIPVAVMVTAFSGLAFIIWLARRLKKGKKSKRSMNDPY
The experiment in a line: Binding affinity of compound against selectin L was determined. In outline: as §1

As for `NC(N)=NCCC[C@H](N)C(=O)NCC(=O)N[C@@H](CC(=O)O)C(=O)N[C@@H](CO)C(=O)O`, the values for the K ass in series [1], in series [2] and in series [3] were 89.1 M⁻¹ s⁻¹, 4 M⁻¹ s⁻¹ and 4.1 M⁻¹ s⁻¹, respectively.

For the compound `N=C(N)NCCC[C@H](N)C(=O)NCC(=O)N[C@@H](CC(=O)O)C(=O)N[C@@H](CO)C(=O)O`, the K diss is 0.00066 s⁻¹ in series [4], 0.00092 s⁻¹ in series [5] and 0.00077 s⁻¹ in series [6]. For the same compound, the Ka in series [7] came to 6100 M⁻¹; in series [8], 97000 M⁻¹; in series [9], 5400 M⁻¹.

`CC(=O)N[C@H]1[C@H]([C@H](O)[C@H](O)CO)O[C@@](O[C@H]2[C@@H](O)[C@@H](CO)O[C@@H](O[C@@H]([C@H](O[C@@H]3O[C@@H](C)[C@@H](O)[C@@H](O)[C@@H]3O)[C@H](C=O)NC(C)=O)[C@H](O)CO)[C@@H]2O)(C(=O)O)C[C@@H]1O` [SIALYL LEWIS X]: the K ass in [1] was found to be 229.6 M⁻¹ s⁻¹; in [2], 21.1 M⁻¹ s⁻¹; in series [3], 312.7 M⁻¹ s⁻¹. The K diss in [4] worked out at 0.0017 s⁻¹; in series [5], 0.00026 s⁻¹; in [6], 0.36 s⁻¹. Besides, the Ka in series [7] is 12000 M⁻¹; in [8], 880000 M⁻¹; in [9], 870 M⁻¹.
